This note sets out measurements from ChEMBL document CHEMBL3272247, “Synthesis, antifertility activity, and protein binding affinity of 7(8 leads to 11 alpha)abeo steroids” (1977).

Experiment [1] concerns Rattus norvegicus. Briefly: Antifertility activity in Sprague-Dawley rat assessed as no implantation at 10 mg/kg/day, sc administered for 5 days measured on day 10. The class given is functional, organism-based. The method in brief:
(§1)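 Mated females dosed in sesame oil (0.1 mL) over 5 days from day 0 of pregnancy (sperm-positive day). Autopsy on day 10 of presumptive pregnancy; normal and resorbing fetuses counted. ED100 = dose (mg/kg/day) giving no implantation sites.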

The species entered for experiment [2] is Oryctolagus cuniculus. Briefly: Displacement of [3H]estradiol from rabbit estrogen receptor after 24 hrs at 0.1 nM to 10 mM. The method in brief:
(§2)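 Uterine cytosol from TE buffer (Tris-HCl, 1 mM EDTA, pH 7.4) homogenate by ultracentrifugation. Competitor 0.1 nM–10 mM with constant label ([3H]estradiol 6000 cpm or [3H]progesterone 20000 cpm), 24 h at 4 °C, started by cytosol addition. Bound label isolated; RBA derived against unlabeled estradiol or progesterone standard curves.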
(Displacement assays read how much labelled ligand stays bound in the presence of the test substance.)

In experiment [3] the target is T1, Progesterone receptor (Oryctolagus cuniculus) (UniProt P06186).
T1 sequence (whole entry): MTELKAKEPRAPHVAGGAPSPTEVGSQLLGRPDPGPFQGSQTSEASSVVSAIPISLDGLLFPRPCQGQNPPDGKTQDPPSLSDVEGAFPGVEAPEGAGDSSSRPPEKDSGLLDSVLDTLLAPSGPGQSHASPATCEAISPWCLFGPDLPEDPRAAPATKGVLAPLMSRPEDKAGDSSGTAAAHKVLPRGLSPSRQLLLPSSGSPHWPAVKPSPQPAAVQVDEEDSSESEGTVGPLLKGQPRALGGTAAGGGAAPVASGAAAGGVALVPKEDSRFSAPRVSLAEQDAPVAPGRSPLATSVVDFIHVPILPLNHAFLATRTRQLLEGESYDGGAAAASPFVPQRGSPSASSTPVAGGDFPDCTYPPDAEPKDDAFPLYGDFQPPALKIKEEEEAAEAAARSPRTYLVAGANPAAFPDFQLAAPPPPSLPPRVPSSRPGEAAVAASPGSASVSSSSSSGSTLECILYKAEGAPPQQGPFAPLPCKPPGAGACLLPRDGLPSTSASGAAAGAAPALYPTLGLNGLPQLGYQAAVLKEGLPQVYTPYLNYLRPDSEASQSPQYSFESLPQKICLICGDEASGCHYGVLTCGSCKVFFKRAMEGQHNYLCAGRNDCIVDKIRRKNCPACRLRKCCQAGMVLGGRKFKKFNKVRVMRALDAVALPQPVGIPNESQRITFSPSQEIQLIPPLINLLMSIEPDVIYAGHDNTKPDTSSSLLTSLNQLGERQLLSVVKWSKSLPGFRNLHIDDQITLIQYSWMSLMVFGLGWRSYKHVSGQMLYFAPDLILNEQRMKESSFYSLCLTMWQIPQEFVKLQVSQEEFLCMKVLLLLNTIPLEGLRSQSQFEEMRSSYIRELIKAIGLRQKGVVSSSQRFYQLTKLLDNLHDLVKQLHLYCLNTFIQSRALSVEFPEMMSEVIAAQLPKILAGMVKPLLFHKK
Briefly: Displacement of [3H]progesterone from rabbit progesterone receptor after 24 hrs at 0.1 nM to 10 mM. The method in brief: as §2

The subject of experiment [4] is Rattus norvegicus. Briefly: Uterotropic activity in po dosed rat administered for 3 days relative to ethynylestradiol. The class given is functional, Uterus. The method in brief:
(§3)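 Immature female rats, 45–55 g, dosed daily for 3 days with sesame oil suspension (0.1 mL); vehicle controls. Uteri removed, cleaned, weighed (nearest 0.2 mg) next day. Expressed as percent activity relative to estradiol (sc) or ethynylestradiol (oral).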

Experiment [5] deals with Rattus norvegicus. Briefly: Antifertility activity in Sprague-Dawley rat assessed as no implantation at 6.8 mg/kg/day, po administered for 5 days measured on day 10. The class given is functional, organism-based. The method in brief: as §1
In experiment [6] the test system is Rattus norvegicus. Briefly: Antiuterotropic activity in rat assessed as D-estradiol-induced increase in uterine weight inhibition of at 10 ug/kg/day, po administered for 3 days. The class given is functional, organism-based. The method in brief: (§4)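 Immature female rats, 45–55 g, given estradiol together with test compound daily for three consecutive days as sesame oil suspension (0.1 mL); vehicle-only controls. Uteri excised, cleaned and weighed to nearest 0.2 mg the day after last treatment.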

The test system of experiment [7] is Rattus norvegicus. Briefly: Uterotropic activity in rat at 1 mg/kg/day, sc administered for 3 days relative to ethynylestradiol. Particulars: Uterus.
The subject of experiment [8] is Rattus norvegicus. Briefly: Antiandrogenic activity in rat assessed as inhibition of androgen stimulation of seminal vesicle at 30 mg/kg/day, sc. The class given is functional, organism-based. The method in brief:
(§5)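 Immature, castrated male rats; test compound assessed for ability to inhibit androgen stimulation of seminal vesicle, ventral prostate and levator ani weight.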

For experiment [9], the system named is Rattus norvegicus. Briefly: Antiandrogenic activity in rat assessed as inhibition of androgen stimulation of levator ani weight at 30 mg/kg/day, sc. The class given is functional, organism-based. The method in brief:
as §5

Experiment [10] relates to Rattus norvegicus. Briefly: Antiandrogenic activity in rat assessed as inhibition of androgen stimulation of ventral prostate at 30 mg/kg/day, sc. The class given is functional, organism-based. The note with it: Prostate gland. The essentials:
as §5

In experiment [11] the test system is Rattus norvegicus. Briefly: Antiuterotropic activity in rat assessed as D-estradiol-induced increase in uterine weight inhibition of at 5 mg/kg/day, sc administered for 3 days. The class given is functional, organism-based. The method in brief: as §4
Experiment [12] concerns Rattus norvegicus. Briefly: Antifertility activity in Sprague-Dawley rat assessed as no implantation at 4 mg/kg/day, sc administered for 5 days measured on day 10. The class given is functional, organism-based. The essentials:
as §1

The subject of experiment [13] is Oryctolagus cuniculus. Briefly: Progestational activity in Clauberg rabbit at 10 mg/kg/day, sc. The class given is functional, organism-based. The essentials:
(§6)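 Immature rabbit (Clauberg); uterine stimulation measured for progestational activity, and its antagonism for antiprogestational activity.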

For experiment [14], the system named is Oryctolagus cuniculus. Briefly: Antiprogestational activity in Clauberg rabbit at 10 mg/kg/day, sc. The class given is functional, organism-based. The method in brief: as §6
Experiment [15] has as its system Oryctolagus cuniculus. Briefly: Antiprogestational activity in Clauberg rabbit at 20 mg/kg/day, sc. The class given is functional, organism-based. The method in brief: as §6
The subject of experiment [16] is Oryctolagus cuniculus. Briefly: Progestational activity in Clauberg rabbit at 20 mg/kg/day, sc. The class given is functional, organism-based. The essentials: as §6
In experiment [17] the test system is Rattus norvegicus. Briefly: Uterotropic activity in sc dosed rat administered for 3 days relative to estradiol. The class given is functional, Uterus. The method in brief:
as §3

Experiment [18] relates to Rattus norvegicus. Briefly: Antifertility activity in sc dosed Sprague-Dawley rat assessed as no implantation administered for 5 days measured on day 10. The class given is functional. The essentials:
as §1

Experiment [19] concerns Oryctolagus cuniculus. Briefly: Antiprogestational activity in Clauberg rabbit at 10 mg/kg/day, po. The class given is functional, organism-based. The method in brief: as §6
The test system of experiment [20] is Oryctolagus cuniculus. Briefly: Progestational activity in Clauberg rabbit at 10 mg/kg/day, po. The class given is functional, organism-based. The essentials: as §6

Calls of active or inactive are those of the source. The calls are words filed in the database; no cut-off is given here.

Regarding `COc1ccc2c(c1)CC[C@H]1C[C@@]3(C)C(=CC[C@@H]3OC(C)=O)C=C21`, the outcome in the experiment on Rattus norvegicus [1] was inactive. Further, the RBA was below 0.025 in the experiment listed under Oryctolagus cuniculus [2] and below 0.4 in experiment [3].

For `C#C[C@]1(O)CC[C@H]2C[C@H]3c4ccc(O)cc4CC[C@H]3C[C@@]21C`, the “relative binding affinity (RBA)” value with Rattus norvegicus [4] was determined as 0.18. The outcome in the experiment with Rattus norvegicus [5] and in the experiment with Rattus norvegicus [6] was inactive. For the same compound, the values for the RBA (in the experiment listed under Oryctolagus cuniculus [2]; in [3]) were 4.4 and below 0.4, respectively.

As to `C[C@]12C[C@@H]3CCC4=CC(=O)CC[C@H]4[C@@H]3C[C@@H]1CC[C@@H]2O`, the result in the experiment on Rattus norvegicus [7], in the experiment on Rattus norvegicus [8], in the experiment on Rattus norvegicus [9], with Rattus norvegicus [10], in the experiment with Rattus norvegicus [11] and in the experiment with Rattus norvegicus [12] was inactive. Also, the RBA in the experiment filed under Oryctolagus cuniculus [2] was 0.06; in experiment [3] it was below 0.4.

With `C[C@]12C[C@@H]3CCC4=C(CCC(=O)C4)[C@@H]3C[C@@H]1CC[C@@H]2O`, the outcome with Rattus norvegicus [7], with Rattus norvegicus [8], with Rattus norvegicus [9], with Rattus norvegicus [10], with Rattus norvegicus [11] and in the experiment on Rattus norvegicus [12] was inactive. In addition, the RBA in the experiment listed under Oryctolagus cuniculus [2] is below 0.085; in experiment [3], below 0.4.

Take `CC(=O)[C@H]1CC[C@H]2C[C@@H]3[C@@H](CCC4CC(=O)C=C[C@H]43)C[C@@]21C` (stereo partly specified): the outcome with Oryctolagus cuniculus [13] and with Oryctolagus cuniculus [14] was inactive. The compound also displayed an RBA in experiment [3] of 1.9.

For `CC(=O)[C@H]1CC[C@H]2C[C@@H]3[C@@H](CCC4=CC(=O)CC[C@H]43)C[C@@]21C`, the result with Oryctolagus cuniculus [15] and in the experiment with Oryctolagus cuniculus [16] was inactive. The compound also returned an RBA in experiment [3] of 1.2.

For `C[C@]12C[C@@H]3CCc4cc(O)ccc4[C@@H]3C[C@@H]1CC[C@@H]2O`, the “relative binding affinity (RBA)” value with Rattus norvegicus [17] was determined as 0.02. In the experiment with Rattus norvegicus [18], the ED100 is 1 mg/kg/day. Besides, the RBA in the experiment listed under Oryctolagus cuniculus [2] is 2.9.

Turning to `C#C[C@]1(O)CC[C@H]2C[C@@H]3[C@@H](CCC4=CC(=O)CC[C@H]43)C[C@@]21C`, the result in the experiment with Oryctolagus cuniculus [19] and with Oryctolagus cuniculus [20] was inactive. This compound came in with an RBA in experiment [3] of 2.
